GalR3 antag: GalR3 antagonists in HEK293 cells, primary screen, cell-based, fluorescence readout. Galanin receptor type 3 (Homo sapiens), O60755. HEK293 GalR3-CNG cAMP membrane potential fluorescence; galR3 body fused to GalR1 C-terminus. AID 651719, 2012. 0.44% of 360,000 active. inhibition, % at 3 µM;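 active = inhibition above the screen-wide average plus 3 SD, cut at about 13% in these data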;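 note: forskolin and galanin both at EC90 stimulate the cells; cAMP rise reported by CNG channel membrane potential dye signal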
TAAR1 antagonist: human TAAR1 antagonists, primary screen, Fluo-8 calcium fluorescence, CHO RD-HGA16 cells. 1.5% of 360,000 active. inhibition, % at 3 µM. Trace amine-associated receptor 1 (Homo sapiens), Q96RJ0. antagonist;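 active = inhibition above a per-plate cutoff, the mean inhibition of test compounds on that plate plus 3 SD, cut at about 49% in these data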
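Test system: hTAAR1-expressing CHO RD-HGA16 cells, Gα16-coupled; Probe or stimulus: EC80 β-phenethylamine stimulus; Compound dosing: single nominal final test compound concentration of 3 µM; Timing: 140 s kinetic read after compound, 140 s after agonist; Signal: Fluo-8 calcium-sensitive fluorescence; Measure: % inhibition of agonist calcium response; Controls: DMSO and EC80 PEA controls.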
OX1R antag-1: OX1R (HCRTR1) antagonists, primary screen, fluorescence, CHO/OX1R cells, Fluo-8 calcium, orexin A; inhibition, % at 5 µM; 0.43% of 330,000 active; Orexin/Hypocretin receptor type 1 (Homo sapiens), O43613; Fluo-8 calcium fluorescence;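 active = inhibition above its plate's threshold, mean inhibition of all tested compounds on the plate plus 3 SD, cut at about 37% in these data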
Target sequence (O43613 whole entry, looked up): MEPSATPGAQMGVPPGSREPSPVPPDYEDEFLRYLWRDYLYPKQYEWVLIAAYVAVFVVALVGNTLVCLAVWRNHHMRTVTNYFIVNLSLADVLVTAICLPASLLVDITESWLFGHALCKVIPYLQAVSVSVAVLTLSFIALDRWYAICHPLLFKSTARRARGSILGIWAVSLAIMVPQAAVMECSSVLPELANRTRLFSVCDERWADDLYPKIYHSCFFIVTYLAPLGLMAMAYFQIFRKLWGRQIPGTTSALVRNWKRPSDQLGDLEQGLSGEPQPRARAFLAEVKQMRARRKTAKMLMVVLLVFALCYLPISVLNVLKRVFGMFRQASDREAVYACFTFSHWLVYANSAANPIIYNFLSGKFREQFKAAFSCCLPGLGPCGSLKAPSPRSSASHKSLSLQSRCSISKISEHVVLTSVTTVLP
TAAR1 agonist: human TAAR1 agonists, primary screen, Fluo-8 calcium fluorescence, CHO RD-HGA16 cells | 0.99% of 360,000 active | activation, % at 3 µM | vehicle wells 0%, saturating PEA agonist 100% | Trace amine-associated receptor 1 (Homo sapiens), Q96RJ0;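 active = activation above the mean activation of all test compounds in the run plus 3 SD, cut at about 38% in these data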
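System: CHO-derived RD-HGA16 cells with stable Gα16 and human TAAR1 / Times: 17-24 h plating, Fluo-8 75 min 37 °C, 30 min RT / Technique: calcium-sensitive Fluo-8 signal, excitation 470-495, emission 515-575 nm / Measure: % activation relative to PEA EC100 response / Benchmarks: DMSO and PEA EC100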
CHO parental Ca: ATP-evoked calcium signal inhibitors, parental CHO, primary screen, counter-screen for OX1R antagonist project, cell-based, fluorescence, Fluo-8 calcium dye; parental CHO-K1, ATP-induced calcium, Fluo-8 fluorescence; inhibition, % at 5.6 µM; 0.63% of 330,000 active; AID 463079, 2010;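 active = inhibition above that plate's mean sample inhibition plus 3 SD, cut at about 26% in these data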
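Material: Parental CHO cells | Reagent: ATP | Compound dosing: Single nominal dose of 5.6 µM per compound | Detection: Intracellular calcium via Fluo-8 no-wash fluorescent dye | Read-out: % inhibition of ATP-induced calcium mobilization | Benchmarks: Low control ATP plus DMSO, high control DMSO only | Replicates: Singlicate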
OX1R antag-2: antagonists of human orexin 1 receptor (OX1R); 1.8% of 330,000 active; inhibition, % at 6.6 µM; AID 485270, 2010; Orexin/Hypocretin receptor type 1 (Homo sapiens), O43613; OX1R-expressing cells, FRET antagonist read-out; in the data active = inhibition mostly above about 38%, no sharp cut-off; inactive = mostly below about 40%
A number is an active result; – = inactive; · = no result shown. Rows were chosen to be rich in hits. Some 4.3% of all compounds tested hit in one or more screens of this group.

SMILES | GalR3 antag | TAAR1 antagonist | OX1R antag-1 | TAAR1 agonist | CHO parental Ca | OX1R antag-2
C=CCN1C=CC(=C/C=C(/C#N)C(=O)OCC)C=C1 | – | – | – | – | – | 60
O=C(COC(=O)c1ccc([N+](=O)[O-])s1)NC(=O)NCc1ccccc1 | – | – | – | – | – | 49
Cc1ccc(S(=O)(=O)N(C)c2ccc(OCC(=O)Nc3cc(C(=O)O)ccc3Cl)cc2)cc1 | – | – | · | – | · | ·
C#CCn1c(S(=O)(=O)Cc2ccc(OC)cc2)nc(-c2ccccc2)c1-c1ccccc1 | – | – | – | – | – | 58
O=C(CCS(=O)(=O)c1cccc2nsnc12)NC1CCCCCC1 | – | – | – | – | – | –
CC(C)CC1NC(=O)N(CC(=O)Nc2ccc3c(c2)CCC3)C1=O (stereo not drawn) | – | – | – | – | – | –
COCCOc1ccc(C(F)(F)F)cc1NC(=O)c1ccc(F)cc1 | – | – | – | – | – | –
O=C1c2ccccc2S(=O)(=O)c2cc(N3CCOCC3)ccc21 | – | – | – | – | – | 56.0
COc1ccccc1-c1oc2ccccc2c1-c1ccccc1OC | – | – | – | – | – | –
Cc1ccc2nc(C)c(CN3CCN(c4ccc([N+](=O)[O-])cc4Cl)CC3)n2c1 | – | – | – | 43 | – | –
COC(=O)C(=Cc1ccc(-c2ccsc2C(=O)OC)o1)C(=O)OC | – | – | – | – | – | 49.9
CCNC(=O)C1CCCN(C(=O)c2ccc3c(c2)OCO3)CC1 (stereo not drawn) | – | – | · | – | · | ·
COCC(=O)Nc1ncc(S(=O)(=O)c2ccc([N+](=O)[O-])cc2)s1 | – | – | – | – | – | –
Clc1cc2cccnc2c2ncccc12 | – | – | – | – | – | –
O=C1CN(C(=O)COC(=O)c2ccc([N+](=O)[O-])o2)c2ccccc2N1 | – | – | – | – | – | 34
COc1ccc(C(=O)NC(=S)NNC(=O)CNC(=O)C2CCCCC2)cc1 | – | – | – | – | – | –
Cc1cc(C)c(C)c(S(=O)(=O)N2CCN(C(=O)c3ccccn3)CC2)c1C | – | – | – | – | – | –
Cc1cc(NCCc2ccccc2F)n2ncnc2n1 | – | – | – | 38 | – | –
COc1ccc(Cc2nnc(NC(=O)CSc3ccccc3)s2)cc1OC | – | – | – | 50.2 | – | –
O=C(N/N=C/c1cc([N+](=O)[O-])ccc1Cl)c1ccc2nc[nH]c2c1 | – | – | – | – | – | 62
COc1cc(C(=O)Oc2cccc(Nc3ncnc4ccccc34)c2)cc(OC)c1OC | – | 82 | 64 | – | 43 | 56
CCN1/C(=C/c2ccc3cc(C)ccc3[n+]2C)Sc2ccc3sccc3c21 | – | – | · | – | · | ·
C[C@H]1CN([C@@H](C)CO)C(=O)c2cccc(NC(=O)Nc3ccc(C(F)(F)F)cc3)c2O[C@@H]1CN(C)C(=O)Nc1ccc(F)cc1 | – | 56.0 | – | – | – | –
CS(=O)(=O)c1cccc(NC(=O)C2CCCN2S(=O)(=O)c2ccc(F)cc2)c1 (stereo not drawn) | – | – | – | – | – | 55
Cn1c(=O)c(C(=O)NNC(=O)c2cccc(Cl)c2)c(O)c2ccccc21 | – | – | 44 | – | 47 | –
SMILES | GalR3 antag | TAAR1 antagonist | OX1R antag-1 | TAAR1 agonist | CHO parental Ca | OX1R antag-2
Cc1c(C#N)c(O)[nH]c(=O)c1N=Nc1ccc(S(N)(=O)=O)cc1 | – | – | – | – | – | 40.8
Cn1c(=O)oc2ccc(S(=O)(=O)Nc3ccc(Cl)cc3[N+](=O)[O-])cc21 | – | – | · | – | · | ·
CNC(=O)C[C@H]1C(=O)N(Cc2ccccc2)C[C@@H]1C | – | – | · | – | · | ·
Cc1sc2ncn(CC(=O)NCCc3ccccc3)c(=O)c2c1C | – | – | – | 42 | – | –
N#Cc1cccc(NC(=O)COC(=O)c2cc(S(=O)(=O)Nc3ccccc3Cl)ccc2O)c1 | – | – | – | – | – | 38
O=C(CN1C(=O)C(=O)N(Cc2ccccc2)C1=O)Nc1ccc(OC(F)F)cc1 | – | – | – | – | – | –
COCCN1C[C@@H](CO)O[C@@H](n2cnc3c(NC4CC4)ncnc32)C1 | – | – | · | – | · | ·
Cc1ccc(-c2c(C(=O)N/N=C/c3ccc(C)o3)nnn2-c2nonc2N)cc1 | – | – | – | 42.8 | – | –
CCc1cccc(NC(=O)C2CCN(c3ncnc4sc(C)c(C)c34)CC2)c1 | – | 53.0 | – | – | – | –
Cc1cccc(Nc2ncnc(N)c2[N+](=O)[O-])n1 | – | – | – | – | – | 56
COC(=O)C1=C(C)N(Cc2cccc(C(F)(F)F)c2)C(=NCc2cc(OC)c(OC)c(OC)c2)NC1c1ccc(Cl)cc1 (stereo not drawn) | – | – | · | – | · | ·
O=[N+]([O-])c1ccc(-c2nn(-c3ccccc3)cc2/C=N/n2c(-c3ccncc3)n[nH]c2=S)cc1 | – | – | – | – | – | –
COc1ccccc1N1CCN(c2ccc3c(c2)S(=O)(=O)c2cccc(C(=O)NCc4cccc(F)c4)c2C3=O)CC1 | – | 53.2 | · | – | · | ·
COc1ccc(CCNC(=O)COc2ccc(S(=O)(=O)NC(C)C)cc2Cl)cc1OC | · | · | – | · | – | 47
CCC(C(=O)OCC(=O)C1(O)CCC2C3CCC4=CC(=O)CCC4(C)C3C(O)CC21C)C(C)C (stereo not drawn) | – | 61.9 | · | – | · | ·
COc1cc(-c2cc(C(=O)Nc3ccc(S(=O)(=O)NCc4ccco4)cc3)c3ccccc3n2)cc(OC)c1OC | – | 57 | – | – | – | –
Cc1cnc(C(=O)NCC(=O)Nc2ccccc2Br)cn1 | – | – | · | – | · | ·
CCOc1ccc2nc3cc(NCc4ccc(OC)cc4)ccc3c(N)c2c1 | · | · | – | · | – | 44
O=C(CSc1nn(-c2ccccc2)c(=S)s1)Nn1cnnc1 | – | – | – | – | – | –
Cc1ccc(OCCSc2nc3ccccc3n2CCC(=O)O)cc1 | – | – | – | – | – | 49
Cc1cc(C)n(CCc2nc(-c3cc4ccccc4o3)cs2)n1 | – | – | 55 | – | 38 | –
Cc1ccc(C)c(CN2CCC(CNC(=O)Nc3ccc(F)c(Cl)c3)CC2)c1 | – | – | – | 38.4 | – | –
C=CC[n+]1c(/C=C/c2ccc(OC(C)=O)c(OC)c2)ccc2ccccc21 | – | – | – | – | – | 48
